In PMC8764296 (International Journal of Nanomedicine, 2022):

Assay: Liver microsomal stability
Type: in vitro ADME
Conditions: mouse liver microsomes 0.5 mg/mL, 50 μM, 37 °C, 4 hours incubation
Outline: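 Compound at 50 μM (in vehicle or micelles), with coumarin as control, was preincubated 5 min at 37 °C with mouse liver microsomes (0.5 mg/mL) in PBS pH 7.4. Reactions were started with an NADPH-generating system (3 mM NADPH, 7.2 mM MgCl2, 6 mM G6P, 3 unit G6PDH) and sampled at 0, 5, 30 min and 1, 2, 4 h. Samples were DMSO-extracted for HPLC. ke from lnC versus t gave t1/2 and CL. Triplicate, mean and SD.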

O=c1ccc2ccccc2o1 [Coumarin]
level remaining in liver microsome: 10.7 ± 2.2%
